Assay [1] relates to Escherichia coli. Nature of the assay: Inhibition of LPS-deficient Escherichia coli OC2530 MurF assessed as UDP-MurNAc-pentapeptide product level at 2 times MIC by HPLC (reference value: 1 mAU).
Assay [2] has as its system Escherichia coli. Nature of the assay: Bactericidal activity against LPS-deffective Escherichia coli OC2530 assessed as log reduction in bacterial count at =>2 times MIC after 3 hrs relative to control. The format is functional.
The test system of assay [3] is Escherichia coli. Briefly: Antimicrobial activity against LPS-deffective Escherichia coli OC2530 at 0.5 times MIC by light microscopy relative to control. The format is functional, organism-based. In outline: (§1)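 Cells were fixed on a glass slide under a coverslip and viewed by light microscopy at ×100/×1.25 oil immersion. Representative images were taken.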
Assay [4] relates to Escherichia coli. Briefly: Antimicrobial activity against LPS-deffective Escherichia coli OC2530 assessed as cell lysis at 4 times MIC by light microscopy. The format is functional, organism-based. In outline: as §1
For assay [5], the system named is Escherichia coli. Nature of the assay: Antimicrobial activity against LPS-deffective Escherichia coli OC2530 assessed as cell aggregation at 0.5 times MIC by TEM relative to untreated control. The format is functional, organism-based. In outline:
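At 5 h, cells were fixed in 1% glutaraldehyde (final) for 1 h at room temperature, pelleted, and resuspended in PBS. They were negatively stained with 1% ammonium molybdate and imaged by TEM at ×15,000.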

Assay [6] concerns Escherichia coli. Nature of the assay: Antimicrobial activity against LPS-deffective Escherichia coli OC2530 by broth microdilution method in presence of polymyxin B nonapeptide. The class given is functional. In outline: (§2)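 MICs by CLSI broth microdilution. Where polymyxin B nonapeptide was included, it was present at 2 μg/ml alongside the test compound.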
Assay [7] deals with Escherichia coli. Briefly: Inhibition of LPS-deficient Escherichia coli OC2530 MurF assessed as UDP-MurNAc-tripeptide substrate level at 0.5 times MIC by HPLC (reference value: 1 mAU).
The subject of the next assay is Enterococcus faecalis. Briefly: Antimicrobial activity against Enterococcus faecalis ATCC 29212 by broth microdilution method in presence of polymyxin B nonapeptide. The format is functional. Summed up:
as §2

For assay [8], the system named is Escherichia coli. Briefly: Antimicrobial activity against LPS-deffective Escherichia coli OC2530 assessed as cell lysis at 2 times MIC by light microscopy. The class given is functional, organism-based. Summed up: as §1
For assay [9], the system named is Escherichia coli. Nature of the assay: Antimicrobial activity against LPS-deffective Escherichia coli OC2530 assessed as log reduction in bacterial count at 4 times MIC after 30 mins relative to control. The class given is functional.
A further assay concerns Staphylococcus aureus. Briefly: Antimicrobial activity against Staphylococcus aureus ATCC 29213 by broth microdilution method. The class given is functional. In outline:
as §2

Calls of active or inactive are those of the source. No cut-off for these calls is given here.

Consider `COc1ccc2nc(OC)c([C@@H](c3ccccc3)[C@](O)(CCN(C)C)c3ccccc3)cc2c1`, for which the Activity (fold of control) in the assay on Escherichia coli [1] is 0.33; in the assay on Escherichia coli [7], 6. The figures for the FC in the assay with Escherichia coli [2] and in the assay with Escherichia coli [9] were 5 and 2, respectively. The outcome in the assay on Escherichia coli [3] was inactive. Further, the outcome with Escherichia coli [4], in the assay with Escherichia coli [5] and with Escherichia coli [8] was Active. Also, the MIC with Escherichia coli [6] is 2 µg/mL; in the assay with Enterococcus faecalis, greater than 32 µg/mL; against Staphylococcus aureus, greater than 32 µg/mL.

Source of the values: ChEMBL document CHEMBL1671657, “MurF inhibitors with antibacterial activity: effect on muropeptide levels” (Antimicrob Agents Chemother, 2009).
